From PubChem BioAssay
Only some compounds are listed: those with a hit (about 2.5% of all), similar ones and a draw of the others.
ABCB1 block: ABCB1 efflux pump inhibitors, primary screen, cell-based, multiplex, flow cytometry, ABCG2 counter-screen. AID 1326, 2008. 190,000 compounds, 0.067% hits. inhibition, % at 6.6 µM. CCRF-Adr cells, JC-1 efflux; in the data active means inhibition above about 40%;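 further: 0% = vehicle and 100% = reference inhibitor; higher value means more JC-1 retained so stronger ABCB1 efflux block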
Target sequence (P08183 whole entry, looked up): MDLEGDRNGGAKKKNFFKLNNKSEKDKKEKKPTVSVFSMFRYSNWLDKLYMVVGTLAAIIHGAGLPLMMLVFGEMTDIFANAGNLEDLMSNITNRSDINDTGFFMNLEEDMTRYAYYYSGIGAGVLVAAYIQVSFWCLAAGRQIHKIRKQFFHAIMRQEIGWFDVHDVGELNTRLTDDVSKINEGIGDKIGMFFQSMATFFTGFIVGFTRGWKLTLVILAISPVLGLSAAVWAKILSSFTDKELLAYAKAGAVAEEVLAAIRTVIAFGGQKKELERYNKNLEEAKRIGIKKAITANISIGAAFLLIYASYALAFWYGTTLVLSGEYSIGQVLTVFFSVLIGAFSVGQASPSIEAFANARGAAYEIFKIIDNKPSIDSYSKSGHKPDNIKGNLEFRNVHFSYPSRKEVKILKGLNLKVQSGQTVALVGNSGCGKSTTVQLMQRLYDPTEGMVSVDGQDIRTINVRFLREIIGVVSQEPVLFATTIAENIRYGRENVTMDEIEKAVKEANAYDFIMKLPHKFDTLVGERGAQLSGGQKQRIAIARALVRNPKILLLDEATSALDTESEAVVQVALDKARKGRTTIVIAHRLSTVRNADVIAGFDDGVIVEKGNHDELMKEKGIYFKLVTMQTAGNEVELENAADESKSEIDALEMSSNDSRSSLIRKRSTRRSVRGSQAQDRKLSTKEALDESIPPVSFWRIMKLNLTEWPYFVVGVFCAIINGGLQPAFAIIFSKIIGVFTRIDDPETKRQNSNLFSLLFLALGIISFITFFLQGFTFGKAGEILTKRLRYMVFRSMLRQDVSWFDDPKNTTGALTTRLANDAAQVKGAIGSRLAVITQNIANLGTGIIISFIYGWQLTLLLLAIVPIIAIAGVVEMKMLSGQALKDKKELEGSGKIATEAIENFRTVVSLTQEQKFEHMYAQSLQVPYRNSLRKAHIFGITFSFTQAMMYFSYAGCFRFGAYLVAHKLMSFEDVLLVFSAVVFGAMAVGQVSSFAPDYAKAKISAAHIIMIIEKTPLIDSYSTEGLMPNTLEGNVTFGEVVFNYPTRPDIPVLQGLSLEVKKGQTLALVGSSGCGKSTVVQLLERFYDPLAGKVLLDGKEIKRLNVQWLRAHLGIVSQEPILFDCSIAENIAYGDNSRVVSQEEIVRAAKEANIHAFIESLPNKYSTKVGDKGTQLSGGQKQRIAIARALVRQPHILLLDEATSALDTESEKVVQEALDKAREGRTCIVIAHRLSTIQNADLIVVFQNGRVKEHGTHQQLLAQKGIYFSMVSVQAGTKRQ
Efflux pump inh: inhibitors of Candida efflux pumps in yeast, primary screen, S. cerevisiae, Nile Red, multiplex. S. cerevisiae Candida pump triplex. inhibition, % at 10 µM. 330,000 compounds, 0.44% hits. AID 485275, 2010;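 active means plate passing quality check with inhibition over a set limit, or well fluorescence over plate mean plus 4 SD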;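 further: Nile Red retained in pooled yeast measured as flow cytometry median fluorescence; 0% = buffer negative control and 100% = Enniatin B positive control; higher means more Nile Red kept so more efflux inhibition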
MEKK3 PB1 HTS: modulators of MEKK3-MEK5 PB1 binding, primary screen, biochemical, wildtype MEKK3, multiplex bead flow cytometry, Alexa488-MEK5; Mitogen-activated protein kinase kinase kinase 3 (Homo sapiens), Q99759; bead-based flow cytometry, Alexa488-MEK5 binding to MEKK3; actives lie on both sides; 0 = blocked by unlabeled MEK5, 100 = vehicle; binding response (% of control), % at 10 µM; 290,000 compounds, 1.4% hits;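 active means binding response more than 3 SD above or below the average of its plate-row segment, actives on both sides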;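 further: Alexa488 bead fluorescence after subtracting the streptavidin-only scavenger bead signal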
MEKK2 mut-MEK5: MEK5 binding signal on mutant MEKK2 PB1, primary screen, biochemical, multiplex bead flow cytometry, Alexa488-MEK5 | Alexa488-MEK5 binding to MEKK2 mutant | percent response, % at 10 µM | 290,000 compounds, 0.35% hits | AID 1530, 2009; in the data active means percent response above about 24%, passing the limit was not always enough
ABCG2 inh: ABCG2 efflux pump inhibitors, primary screen, multiplex with ABCB1, IgMXP3 cells, flow cytometry | Broad substrate specificity ATP-binding cassette transporter ABCG2 (Homo sapiens), Q9UNQ0 | JC-1 efflux | inhibition, % at 6.6 µM | 190,000 compounds, 0.1% hits;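 active means inhibition above 80%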;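 further: 0% = DMSO and 100% = nicardipine control wells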
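Test system: IgMXP3 cells (ABCG2) mixed with DDAO far-red-labelled CCRF-Adr cells (ABCB1). Reagent: JC-1 transporter substrate. Compound dosing: single test compound dose, 6.6 µM final. Times: 10 min compound exposure, 25 °C. Detection: flow cytometry of retained JC-1 fluorescence. Read-out basis: efflux inhibition in percent versus controls. Controls: nicardipine and DMSO wells.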
MEKK2wt PB1 HTS: modulators of MEK5 binding to wildtype MEKK2, primary screen, biochemical, multiplex bead flow cytometry, Alexa488-MEK5; AID 1531, 2009; Alexa488-MEK5 binding to MEKK2 WT; actives lie on both sides; 290,000 compounds, 1.1% hits; binding response (% of control), % at 10 µM; in the data active means binding response below about 67% or above about 130%
MEKK2wt confirm: modulators of MEK5 binding to wildtype MEKK2, confirmation, biochemical, single concentration, multiplex bead flow cytometry; shares compounds with MEKK3 PB1 HTS; Alexa488-MEK5 binding to MEKK2 WT; actives lie on both sides; binding response (% of control), % at 10 µM; 5,900 compounds, 2.4% hits; in the data active means binding response below about 16% or above about 210%; inactive means in between
MEKK2mut-MEK5: mutant MEKK2 PB1-MEK5 binding signal retest – biochemical, single concentration, multiplex bead flow cytometry, confirmation; Alexa488-MEK5 binding to MEKK2 mutant; AID 1893, 2009; shares compounds with MEKK3 PB1 HTS; 5,900 compounds, 2% hits; percent response, % at 10 µM; in the data active means percent response mostly above about 71%, no sharp cut-off; inactive means mostly below about 38%;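 further: higher means compound restores mutant binding toward wildtype level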
MEKK3-MEK5 inh: MEKK3 wild-type PB1 binding to MEK5, inhibitors, confirmation, biochemical, bead multiplex flow cytometry, single concentration, wildtype; shares compounds with MEKK3 PB1 HTS; Alexa488-MEK5 binding to MEKK3; active compounds read low; binding response (% of control), % at 10 µM; 5,900 compounds, 1.8% hits;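 active means binding response below 72% of control, or above a set upper limit, though filed actives all read lower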;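 further: 100% = DMSO only wells and 0% = binding blocked by excess unlabeled MEK5; lower values mean stronger disruption of MEK5 binding to MEKK3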
Active calls of the source: *; / = no result shown; ! = not active in a repeat; [ ] = another dose, or the depositor's remark.

SMILES	ABCB1 block	Efflux pump inh	MEKK3 PB1 HTS	MEKK2 mut-MEK5	ABCG2 inh	MEKK2wt PB1 HTS	MEKK2wt confirm	MEKK2mut-MEK5	MEKK3-MEK5 inh
Cc1cc(NC(=O)/C(C#N)=C/c2ccco2)n(-c2ccccc2)n1	1	0	97	18	10	104	/	/	/
CCOC(=O)c1ccc(NC(=O)N2CCN(c3cccc(OC)c3)CC2)cc1	0	0	86	-5	-1	85	/	/	/
CCN1CCN(c2cc(C)c3cc(NC(=O)c4cc(OC)cc(OC)c4)ccc3n2)CC1	/	0	111	7	/	139*	147	14	98
CC1=C[C@@H](C)[C@@H](c2ccccc2)OC1=O	/	0	78*[inhibitor]	-6	/	88	102	14	105
Cc1ccc(C(=O)NNC(=O)c2ccc(-n3cncn3)c([N+](=O)[O-])c2)cc1	/	0	/	/	/	/	/	/	/
CCN1C(=O)[C@H]2[C@@H](c3ccc(Cl)cc3)N3C(=O)CN(CC4CC4)C(=O)[C@@]3(Cc3ccccc3)[C@H]2C1=O	/	0	100	8	/	105	/	/	/
O=C(NCC1OCCc2ccccc21)c1ccc(NC(=O)c2ccc(Cl)cc2)cc1 (stereo not drawn)	0	0	134*	2	0	112	105	9	106
COc1ccc(NC(=O)CCSCCC(=O)Nc2ccc(OC)cc2OC)c(OC)c1	2	1	137*	1	20	109	101	3	98
CCOCC(=O)Nc1nc2ccc(OC)cc2s1	0	0	81*[inhibitor]	-14	39	89	97	-3	96
Cc1ccc(Cc2c(C)nc3nc(SCC(=O)NCc4ccco4)nn3c2C)cc1	1	0	122*	6	1	129	100	3	106
NS(=O)(=O)c1ccc(CCNC(c2ccccc2)c2ccccc2)cc1	/	0	99	-4	/	95	/	/	/
CNCC[C@H](Oc1cccc2ccccc12)c1cccs1	/	0	111	6	2	157*!	123	24	100
Cc1ccnc(NS(=O)(=O)c2ccc(NC(=O)C(C)(C)C)cc2)n1	/	0	103	4	/	104	/	/	/
Cc1cc2oc3ccc(NCCCN4CCOCC4)cc3c(=O)c2cc1C	/	0	116	14	/	144*	136	20	111
O=[N+]([O-])c1cccc(S(=O)(=O)N2CCCC2)c1	10	0	15*[inhibitor]	90*	13	/	95	-2	95
C=CCn1c(=NC(=O)CC)n(C)c2ccccc21	/	0	92	-1	2	94	/	/	/
Cc1ccc(-c2cc(C(F)F)n3ncc(C(=O)N4CCN(c5cccc(C)c5C)CC4)c3n2)cc1	1	0	102	1	4	97	/	/	/
COc1ccc(C(=O)CSc2nnc(NC(=O)C3CC(=O)N(c4ccccc4)C3)s2)cc1 (stereo not drawn)	0	0	136*	1	-1	105	104	9	104
CCCC1(c2ccccc2)NC(=O)N(CC(=O)Nc2cc(C)on2)C1=O (stereo not drawn)	1	0	65*[inhibitor]	-3	1	80	91	-5	97
O=C(CSc1nc(C2CCCCC2)nc2ccccc12)NCc1ccco1	0	0	2.0*[inhibitor]	-28	4	-1.0*[inhibitor]	109	7	110
c1ccc(Nc2nc(NCc3ccco3)c3ccccc3n2)cc1	/	0	100	10	/	174*	190	62	115
Cc1ccc(Oc2c(C(N)=O)cc([N+](=O)[O-])cc2[N+](=O)[O-])cc1	0	-2	94	-3	1	96	/	/	/
COC(=O)c1ccc(OCCN2CCCCCC2)cc1	0	0	99	2	-1	110	/	/	/
CN(Cc1ccccc1)C(=O)c1[nH]cnc1C(=O)N[C@@H](CCCCNC(=O)OC(C)(C)C)C(=O)OC(C)(C)C	1	/	93	4	5	104	/	/	/
Cc1cccc(-n2cc(CN3CCN(Cc4nccn4C)CC3)c(-c3cccc(F)c3)n2)c1	4	0	106	34	10	153*	138	19	107
SMILES	ABCB1 block	Efflux pump inh	MEKK3 PB1 HTS	MEKK2 mut-MEK5	ABCG2 inh	MEKK2wt PB1 HTS	MEKK2wt confirm	MEKK2mut-MEK5	MEKK3-MEK5 inh
COc1ccc(CCNC(=O)CCN2C(=O)COc3ccc(C)cc32)cc1OC	2	0	105	8	62	107	/	/	/
COc1ccccc1-n1c(=O)c(C#N)c(-c2ccc([N+](=O)[O-])cc2)c2cc(C(=O)c3cc(F)ccc3O)cnc21	1	0	102	-3	-1	89	/	/	/
CCCS(=O)(=O)c1nc(S(=O)(=O)c2ccc(C)cc2)c(N2CCOCC2)s1	/	0	101	5	/	102	/	/	/
COc1cccc(NC(=O)Cn2c(=O)oc3ccccc32)c1	0	0	114	9	0	110	/	/	/
CCCCNC(=O)C1CCN(C(=O)C2CCN(S(=O)(=O)c3ccc(C)cc3)CC2)CC1	/	0	100	0	/	103	/	/	/
COc1cc(S(=O)(=O)N(Cc2cccnc2)Cc2ccco2)ccc1-n1cnnn1	0	0	80*[inhibitor]	-12	1	86	149	28	111
Cc1oc2ccc(NS(=O)(=O)c3ccc(F)cc3)cc2c1C(=O)O	/	0	104	3	/	109	/	/	/
CCOC(=O)C1=C(NC(=S)NC(=O)c2ccccc2)c2ccccc2CC1(C)CC (stereo not drawn)	1	0	94	1	2	30*[inhibitor]	98	0	101
Cc1ccc(Nc2nnc(SCC(=O)c3ccc(Br)s3)s2)c(C)c1	0	0	72*[inhibitor]	2	1	94	97	-8	99
COc1ccc(N2CCN(CCCNC(=O)c3cc4sccc4n3C)CC2)cc1	2	0	108	18	5	148*	126	22	108
CCOc1ccccc1CNC(=O)C1CCN(c2nc3ccccc3o2)CC1	2	0	/	/	15	/	/	/	/
